Bioassay records from PubChem.
The list is not random: actives were taken first. Their share in the collection is about 4.6%.
OX1R antag-1 = antagonists of human orexin 1 receptor (OX1R); AID 485270; OX1R-expressing cells, FRET antagonist read-out; 330,000 compounds, 1.8% hits; O43613; inhibition, % at 6.6 µM; in the data active = inhibition mostly above about 38%, no sharp cut-off; inactive = mostly below about 40%;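 note: 0% = agonist challenge alone and 100% = reference antagonist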
Target sequence (O43613 whole entry, looked up): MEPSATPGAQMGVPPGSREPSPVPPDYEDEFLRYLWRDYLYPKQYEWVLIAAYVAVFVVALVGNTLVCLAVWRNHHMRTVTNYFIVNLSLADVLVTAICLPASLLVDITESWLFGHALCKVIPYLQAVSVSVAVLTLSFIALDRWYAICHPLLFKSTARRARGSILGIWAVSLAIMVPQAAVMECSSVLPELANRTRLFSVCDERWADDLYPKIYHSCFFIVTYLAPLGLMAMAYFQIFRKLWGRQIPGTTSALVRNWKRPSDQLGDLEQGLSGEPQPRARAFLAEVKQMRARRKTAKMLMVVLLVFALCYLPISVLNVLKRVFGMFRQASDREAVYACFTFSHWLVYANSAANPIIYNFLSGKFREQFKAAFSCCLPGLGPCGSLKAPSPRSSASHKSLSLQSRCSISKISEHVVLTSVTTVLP
TAAR1 antagonist = human TAAR1 antagonism; Q96RJ0; 360,000 compounds, 1.5% hits; CHO RD-HGA16 TAAR1, Fluo-8 calcium fluorescence, antagonist; inhibition, % at 3 µM;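 active = inhibition above a per-plate cutoff, the mean inhibition of test compounds on that plate plus 3 SD, cut at about 49% in these data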;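 note: 0% = DMSO plus EC80 beta-PEA response and 100% = DMSO alone without agonist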
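Test system: CHO RD-HGA16 cells bearing hTAAR1 | Reagent: β-PEA, EC80 | Compound dosing: 3 µM, single point | Schedule: Dye loading 75 min at 37 °C, then 30 min room temperature | Signal: Calcium fluorescence with Fluo-8 | Evaluation: Percent inhibition of PEA-evoked calcium signal, max/basal emission ratio | Control set: DMSO-only wells and EC80 β-PEA-stimulated wells | Repeats: Singlicate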
GPR7 antag = human neuropeptides B/W receptor 1 antagonism | 290,000 compounds, 1.1% hits | inhibition, % at 4.4 µM | GPR7-expressing cells, fluorescence antagonist assay | P48145; in the data active = inhibition above about 16%, passing the limit was not always enough;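 note: cells stimulated with the agonist NPW; 0% = agonist with vehicle and 100% = vehicle without agonist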
OX1R antag-2 = blocks the human orexin 1 receptor; CHO/OX1R cells, Fluo-8 calcium fluorescence, orexin A; inhibition, % at 5 µM; 330,000 compounds, 0.43% hits; AID 434989;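 active = inhibition above its plate's threshold, mean inhibition of all tested compounds on the plate plus 3 SD, cut at about 37% in these data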;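 note: 0% = orexin A challenge wells and 100% = SB-334867-A antagonist wells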
CHO parental Ca = signal in parental CHO cells, OX1R antagonist counter-screen; parental CHO-K1, ATP-induced calcium, Fluo-8 fluorescence; inhibition, % at 5.6 µM; 330,000 compounds, 0.63% hits;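 active = inhibition above that plate's mean sample inhibition plus 3 SD, cut at about 26% in these data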;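 note: 0% = ATP-challenged DMSO wells and 100% = DMSO wells without ATP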
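Measured by: calcium-sensitive Fluo-8 fluorescence / Test system: CHO parental line / Controls: ATP-challenged DMSO wells low, unchallenged DMSO wells high / Measure: % inhibition / Compound: single nominal dose of 5.6 µM per compound / Replicates: single well per compound, no replicates / Reagent: ATP as calcium-mobilizing challenge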
TAAR1 agonist = agonists of human TAAR1. Q96RJ0. CHO RD-HGA16 TAAR1, Fluo-8 calcium fluorescence; vehicle wells 0%, saturating PEA agonist 100%. activation, % at 3 µM. 360,000 compounds, 0.99% hits. AID 624467;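 active = activation above the mean activation of all test compounds in the run plus 3 SD, cut at about 38% in these data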
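System: CHO RD-HGA16 cells carrying human TAAR1 plus Gα16; Incubation: 17-24 h seeding, 75 min 37 °C dye, 30 min RT; Measured by: Fluo-8 fluorescence, 5 s baseline then 140 s kinetic read; Control set: DMSO and PEA EC100; Replication: single well for each compound.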
* = called active by the depositor; · = not tested or not shown.

SMILES	OX1R antag-1	TAAR1 antagonist	GPR7 antag	OX1R antag-2	CHO parental Ca	TAAR1 agonist
Cc1ccccc1NC(=O)Cn1nc(-c2ccc(Cl)s2)ccc1=O	8	-27	5	8	-5	2
Cn1c(N)c(C(=O)COC(=O)C2(c3ccc(F)cc3)CCCC2)c(=O)n(C)c1=O	15	65*	-4	-10	-4	25
Clc1ccc(-c2nnc(CSc3nnc(-c4cccs4)n3Cc3ccccc3)o2)cc1	47*	17	20	4	23	1
Cc1ccc(Cc2c(-c3cccc(Cl)c3)nc3c(C)cc(Br)cn23)cc1	·	-12	·	·	·	-1
Cc1cc(C)c2sc(N(CCCN(C)C)C(=O)COc3ccc(Cl)cc3)nc2c1	14	20	9	-8	7	35
COCc1[nH]nc2c1C(c1ccc(C)cc1)N(Cc1ccccc1)C2=O (centres undefined)	·	-10	·	·	·	0
Cc1c(N(C)S(=O)(=O)c2cccc(C(=O)NC(C)C)c2)c(=O)n(-c2ccccc2)n1C	34	8	-4	-29	-12	-1
COCCCn1c(N)c(-c2nc3ccccc3n2C)c2nc3ccccc3nc21	22	49*	-5	-5	-12	23
CCCn1nc(NS(=O)(=O)c2cccc3nonc23)c2cc3cccc(C)c3nc21	52*	-13	-4	-2	-23	1
CN1CCN(C(=O)c2ccc(Cl)c(S(=O)(=O)N3CCCCC3)c2)CC1	-4	6	-11	-36	-9	14
O=S(=O)(c1ccccc1)N(CC1CO1)c1cccc2ccccc12 (centres undefined)	67*	3	-2	12	-16	-2
C[C@H](O)[C@@H]1C(=O)N2CCc3c([nH]c4c(-c5ccccc5)cccc34)[C@@H]2C[C@@H]1N(C)C(=O)/C=C/c1ccccc1	·	-1	·	·	·	3
CSc1ncc2[nH]c(C(O)c3ccccc3)nc2n1 (centres undefined)	·	-16	·	·	·	10
O=c1[nH]c(/C=C\c2ccc(O)cc2)nc(O)c1[N+](=O)[O-]	47*	-3	-10	-12	6	4
CC1CC1C(=O)OCC(=O)NNC(=O)c1ccc([N+](=O)[O-])cc1 (centres undefined)	34*	5	·	9	-12	5
COc1ccc(CCNC(=O)COc2ncnc3cc([N+](=O)[O-])ccc23)cc1	53*	-4	-2	-25	-4	6
COc1ccccc1/C=C/CN1CCCC(CO)(Cc2cccc(Cl)c2)C1 (centres undefined)	69*	-12	-4	61*	34*	3
CC(C)N(c1cc(=O)nc2ccccn12)C(C)C	·	10	·	·	·	0
COCCCNC(=S)N1CCN(c2nc(-c3ccc(Cl)cc3)cs2)CC1	·	62*	·	·	·	4
OCCC(N1CCOCC1)C(O)(c1ccccc1)c1ccccc1 (centres undefined)	·	-9	·	·	·	2
C[C@@H]1CN([C@@H](C)CO)C(=O)c2cc(C#Cc3ccccc3)cnc2O[C@H]1CN(C)C(=O)c1ccccc1F	·	-13	·	·	·	3
O=C(c1ccc(=O)[nH]c1)N(c1ccccc1)C(CCc1ccccc1)c1nc2ccccc2[nH]1 (centres undefined)	·	-4	·	·	·	-1
Cc1cc(S(=O)(=O)c2ccc(Cl)cc2)nc(S(=O)(=O)c2ccc(Cl)cc2)c1C#N	·	68*	·	·	·	5
COc1ccc(S(=O)(=O)Nc2ccc(O)c3ccccc23)cc1	43*	14	-10	-15	-9	7
CCN(CC)C(=O)[C@H]1C[C@H](CC(=O)NCCCOC)C(=O)N2CCc3c([nH]c4cc(CCC(=O)N(C)C)ccc34)[C@]12C	17	-13	·	-4	-6	2
SMILES	OX1R antag-1	TAAR1 antagonist	GPR7 antag	OX1R antag-2	CHO parental Ca	TAAR1 agonist
CC(=O)Nc1ccc(N=NC2C(=O)N(C(N)=S)N=C2C)cc1 (centres undefined)	34*	1	-13	-10	-7	5
COc1ccc(S(=O)(=O)N2CCN(CCc3ccccc3)CC2)cc1	4	-7	13	-33	-6	-1
O=S(=O)(Nc1c(O)ccc2ccccc12)c1ccc(F)cc1	41	5	·	-7	-39	2
COc1ccc(Br)cc1C1CC(=O)C(C)C(c2cc(Br)ccc2OC)N1 (centres undefined)	-1	-4	-28	-47	-20	4
O=S(=O)(c1cc(-c2nc3ccccc3s2)ccc1Cl)N1CCOCC1	·	·	23*	·	·	·
CCCc1cc(C(=O)Nc2ccc(C(=O)c3ccc(F)cc3)cc2)n(C)n1	18	·	17	19	-2	·
